# Data as given in ChEMBL document CHEMBL4017544 (J Med Chem, 2017).
# Activity calls are given as the source filed them. The rule behind the calls is not given here.
# Experiments:
# Mus musculus [1] = assay: Toxicity in db/db mouse assessed as effect on food consumption at 1 to 2 mg/kg, ip administered thrice per week for 12 consecutive weeks measured every other day; format: organism-based; details: in vivo
# Procedure, shortened: (§1)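 Male db/db mice (8 weeks old, specific pathogen-free, normal chow and filtered water ad libitum) were randomized and dosed i.p. three times weekly for 12 consecutive weeks; vehicle was 5% Tween-80 in 0.9% saline. Body weight and food and water consumption were recorded every other day.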
# Mus musculus [2] = assay: Toxicity in db/db mouse assessed as change in body weight at 1 to 2 mg/kg, ip administered thrice per week for 12 consecutive weeks measured every other day; format: organism-based; details: in vivo; procedure, shortened: as §1
# Mus musculus [3] = assay: Antidiabetic nephropathic activity in db/db mouse assessed as reduction in plasma creatinine levels at 1 to 2 mg/kg, ip administered thrice per week for 12 consecutive weeks measured at 11 weeks post dose; format: functional, organism-based
# [4] = Drug level in Sprague-Dawley rat kidney at 30 mg/kg, ip measured at 30 mins by LC-MS/MS analysis; format: ADME, organism-based; details: read-out: Drug uptake
# Procedure, shortened: (§2)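 Rats given a single ip injection, 20 mg/kg (0.04 mmol) of CDDO-Me or 30 mg/kg (0.04 mmol) of the prodrug; heart, kidney and liver collected over time; parent compound and liberated CDDO-Me measured by LC-MS/MS.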
# Kidney [5] = assay: In vivo drug metabolism in Sprague-Dawley rat assessed as CDDO-Me formation in kidney at 30 mg/kg, ip measured at 10 mins by LC-MS/MS analysis; format: ADME, organism-based; procedure, shortened: as §2
# Kidney [6] = assay: In vivo drug metabolism in Sprague-Dawley rat assessed as CDDO-Me formation in kidney at 30 mg/kg, ip measured at 90 mins by LC-MS/MS analysis; format: ADME, organism-based; details: 1.5 h; procedure, shortened: as §2
# hERG (KCNH2) = hERG (KCNH2) (Homo sapiens, UniProt Q12809); assay: Inhibition of human ERG expressed in CHO cells at 200 uM at -80 mV holding potential by patch clamp assay relative to control; format: cell-based; details: CHO cells expressing human ERG
# Chain of hERG (KCNH2) (Q12809 whole entry): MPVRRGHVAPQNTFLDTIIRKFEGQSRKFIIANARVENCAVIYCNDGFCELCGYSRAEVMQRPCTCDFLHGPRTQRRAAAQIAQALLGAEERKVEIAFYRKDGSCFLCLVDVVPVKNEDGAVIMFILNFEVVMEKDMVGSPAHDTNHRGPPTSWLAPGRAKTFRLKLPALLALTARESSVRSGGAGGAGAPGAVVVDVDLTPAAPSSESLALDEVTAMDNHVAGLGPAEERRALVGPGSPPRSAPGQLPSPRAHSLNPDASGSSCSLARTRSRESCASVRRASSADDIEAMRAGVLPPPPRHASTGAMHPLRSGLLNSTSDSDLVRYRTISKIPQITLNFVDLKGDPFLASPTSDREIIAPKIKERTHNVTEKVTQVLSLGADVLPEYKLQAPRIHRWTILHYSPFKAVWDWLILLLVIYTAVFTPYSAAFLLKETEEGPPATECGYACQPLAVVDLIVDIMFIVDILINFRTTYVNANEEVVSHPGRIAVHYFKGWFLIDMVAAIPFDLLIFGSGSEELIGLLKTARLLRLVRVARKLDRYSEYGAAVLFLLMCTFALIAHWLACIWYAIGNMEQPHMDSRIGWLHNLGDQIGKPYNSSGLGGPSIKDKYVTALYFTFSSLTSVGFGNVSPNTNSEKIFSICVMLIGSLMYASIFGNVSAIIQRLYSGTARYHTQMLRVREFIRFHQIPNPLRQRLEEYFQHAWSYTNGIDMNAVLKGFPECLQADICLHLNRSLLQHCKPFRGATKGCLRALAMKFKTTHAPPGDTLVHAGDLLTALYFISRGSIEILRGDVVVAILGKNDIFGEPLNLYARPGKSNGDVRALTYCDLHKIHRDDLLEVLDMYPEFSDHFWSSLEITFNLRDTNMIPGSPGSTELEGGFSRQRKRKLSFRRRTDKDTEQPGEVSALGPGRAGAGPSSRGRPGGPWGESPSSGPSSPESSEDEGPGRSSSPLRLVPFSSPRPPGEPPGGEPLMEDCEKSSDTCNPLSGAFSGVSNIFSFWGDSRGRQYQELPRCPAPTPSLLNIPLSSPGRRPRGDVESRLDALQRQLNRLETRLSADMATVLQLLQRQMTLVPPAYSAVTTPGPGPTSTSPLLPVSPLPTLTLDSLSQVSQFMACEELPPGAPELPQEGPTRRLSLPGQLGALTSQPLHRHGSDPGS
# Mus musculus [7] = assay: Toxicity in db/db mouse assessed as effect on water consumption at 0.65 mg/kg, ip administered trice per week for 12 consecutive weeks measured every other day; format: organism-based; details: in vivo; procedure, shortened: as §1
# Mus musculus [8] = assay: Anti-diabetic nephropathic activity in db/db mouse assessed as reduction in plasma urea nitrogen levels at 0.65 mg/kg, ip administered trice per week for 12 consecutive weeks measured 11 weeks post dose; format: functional, organism-based
# Procedure, shortened: (§3)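 Male db/db mice, 8 weeks old, randomized; ip vehicle (5% Tween-80 in 0.9% saline) or drug three times weekly for 12 weeks, n = 6 per group. After 11 weeks, 24 h urine collected for volume, albumin and creatinine, with UACR calculated; blood then sampled for plasma BUN and uric acid. Mean ± SD, one-way ANOVA with Tukey test.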
# Mus musculus [9] = assay: Anti-diabetic nephropathic activity in db/db mouse assessed as reduction in plasma uric acid levels at 0.65 mg/kg, ip administered trice per week for 12 consecutive weeks measured at 11 weeks post dose; format: functional, organism-based; procedure, shortened: as §3
# [10] = Drug level in Sprague-Dawley rat liver at 20 mg/kg, ip measured at 90 mins by LC-MS/MS analysis; format: ADME, organism-based; details: read-out: Drug uptake; procedure, shortened: as §2
# Mus musculus [11] = assay: Cardioprotective activity in C57BL/6 db/db mouse assessed as reduction in apoptotic cardiomyocyte levels at 0.65 mg/kg, ip administered for 12 weeks by TUNNEL assay; format: functional, organism-based
# Procedure, shortened: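 db/db mice, 8 weeks old, with C57BL/6 controls; ip vehicle or drug for 12 weeks, n = 6 per group. Heart sections (5 μm) from paraformaldehyde-fixed, paraffin-embedded tissue analysed by TUNEL; percentage of apoptotic cardiomyocytes from three sections per mouse; mean ± SD from two separate experiments.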
# [12] = molecular target: Kelch-like ECH-associated protein 1 (Homo sapiens) (UniProt Q14145); assay: Inhibition of Keap1/Nrf2 (unknown origin) interaction transfected in HEK293 cells assessed as increase in cytosolic HO-1 levels at 200 to 1000 nM after 48 hrs by Western blot analysis; format: cell-based
# Chain of Kelch-like ECH-associated protein 1 (Homo sapiens) (Q14145 whole entry): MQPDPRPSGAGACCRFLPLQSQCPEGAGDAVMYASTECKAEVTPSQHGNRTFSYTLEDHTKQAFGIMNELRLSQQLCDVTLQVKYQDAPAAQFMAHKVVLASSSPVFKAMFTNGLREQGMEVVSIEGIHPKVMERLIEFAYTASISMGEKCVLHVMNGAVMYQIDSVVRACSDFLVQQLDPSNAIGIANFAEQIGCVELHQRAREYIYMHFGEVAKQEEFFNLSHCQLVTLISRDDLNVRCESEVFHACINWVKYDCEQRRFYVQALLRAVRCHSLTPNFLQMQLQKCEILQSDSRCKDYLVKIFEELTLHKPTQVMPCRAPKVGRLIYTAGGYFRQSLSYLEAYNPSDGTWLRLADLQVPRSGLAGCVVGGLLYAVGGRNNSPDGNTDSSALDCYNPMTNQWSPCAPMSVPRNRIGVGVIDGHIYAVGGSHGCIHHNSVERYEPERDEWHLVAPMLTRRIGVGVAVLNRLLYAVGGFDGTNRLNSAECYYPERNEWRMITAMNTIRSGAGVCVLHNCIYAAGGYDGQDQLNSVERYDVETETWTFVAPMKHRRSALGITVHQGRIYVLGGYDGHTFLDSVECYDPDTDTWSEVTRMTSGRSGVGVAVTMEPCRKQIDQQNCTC
# Procedure, shortened: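 HEK293 cells grown in high-glucose DMEM with 10% FBS were treated in triplicate at 200 or 1000 nM for 48 h. Nuclear and cytosolic Nrf2, HO-1 and cytoplasmic NQO1 were measured by western blot with specific antibodies, with TBP and β-actin among the probed proteins. The nuclear/cytosolic Nrf2 ratio was derived from these blots. Three independent experiments, mean ± SD.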
# [13] = Drug level in Wistar rat plasma treated with 1-Hydroxyl-2-cyano-3-(4-(methyl-L-glutaminate-N5-yl)-benzyloxy)-12-oxo-oleana-2(3),9(11)-dien-28-oic Acid Methyl Ester assessed as GGT-mediated metabolite formation at 100 uM after 8 hrs by HPLC analysis; format: ADME
# Procedure, shortened: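 Plasma, and kidney and liver homogenates in PBS, from three Wistar rats; substrate added at 100 μM at 37 °C; metabolite measured by HPLC every 60 min for 8 h; mean ± SD of three experiments.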
SMILES,Activity (Mus musculus [1]),Activity (Mus musculus [2]),Activity (Mus musculus [3]),concentration at 0.5 h [4] [ng/g],Drug metabolism (Kidney [5]) [µg/g],Drug metabolism (Kidney [6]) [µg/g],inhibition at 200 µM (hERG (KCNH2)) [%],Activity (Mus musculus [7]),Activity (Mus musculus [8]),Activity (Mus musculus [9]),concentration at 1.5 h [10] [ng/g],Activity (Mus musculus [11]),inhibition [12],Drug metabolism [13]
COC(=O)[C@@H](N)CCC(=O)Nc1ccc(COC2=C(C#N)[C@H](O)[C@]3(C)C4=CC(=O)[C@@H]5[C@@H]6CC(C)(C)CC[C@]6(C(=O)OC)CC[C@@]5(C)[C@]4(C)CC[C@H]3C2(C)C)cc1,Non-Toxic,Non-Toxic,Active,1000,0.04,0.18,36.1,,,,,,,
COC(=O)[C@]12CCC(C)(C)C[C@H]1[C@H]1C(=O)C=C3[C@@]4(C)C=C(C#N)C(=O)C(C)(C)[C@@H]4CC[C@@]3(C)[C@]1(C)CC2 [BARDOXOLONE METHYL],,,,,,,,Non-Toxic,Active,Active,1550,inactive,Active,Metabolite_Detected
